Results: publication PMC8383301 (Molecular Pharmaceutics, 2021)
“Also recorded” adds a separate entry of the source. Where two headings read alike, the source gives them in different places.

Columns and labels:
P-gp [1] = settings: enriched diet; mice models of AD; cited from earlier work
P-gp [2] = settings: colo-320 cells; cited from earlier work
[3] = Safety of MC111 administration to rats; type: in vivo; settings: 6 mg/kg dose
P-glycoprotein (P-gp) [4] = system: P-glycoprotein (P-gp); parameters: species or system Wistar rats; settings: rat, in vivo
[5] = rat, in vivo, 4.5 mg/kg
[6] = system: pregnane X receptor (PXR); experiment: Western blot of PXR expression in whole-brain tissue; type: in vivo, Wistar rats
Outline: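 Male Wistar rats (RjHan:WI) got a single i.v. tail-vein dose of 4.5 or 6 mg/kg (n = 6 each) or vehicle (n = 6) under isoflurane, 24 h before scanning. The vehicle was 5% DMSO, 10% PEG 300 and 85% water. Whole-brain tissue was extracted in cold RIPA with protease inhibitors (~10:1 v/w). Semidry transfer to PVDF ran 2 h; blocking was 1 h in 3% BSA/TBST. PXR was normalised to histone H3, and group means to control.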

P-glycoprotein (P-gp) [7] = experiment: Western blot of P-gp expression in whole-brain tissue; type: in vivo, Wistar rats; settings: MC111 4.5 or 6 mg/kg, 24 h
P-gp [8] = settings: SW480 human colon adenocarcinoma cells; cited from earlier work
[9] = system: breast cancer resistance protein (BCRP); settings: colo-320 and MCF7 cells; cited from earlier work
P-gp [10] = settings: long-term exposure (60 days); rat brain microvascular endothelial cells in vitro; cited from earlier work
P-gp [11] = settings: caco-2 cells; cited from earlier work
P-gp [12] = settings: isolated brain capillaries in vitro; cited from earlier work
P-gp [13] = settings: transgenic mouse model of human AD; treatment for 7 days; cited from earlier work

In the case of C=C1/C(=C\C=C2/CCC[C@]3(C)[C@@H]([C@H](C)CCCC(C)(C)O)CC[C@@H]23)C[C@@H](O)C[C@@H]1O [1,25-Dihydroxyvitamin D3], the Aβ deposition (P-gp [1]) is listed as “reduced” and the P-gp function (P-gp [1]) is listed as “induced”.
In the case of Oc1ccc(-c2ccc(CN3CCN(C4CCCCC4)CC3)cc2)cc1 [MC111, 4′-((4-cyclohexylpiperazin-1-yl)methyl)-[1,1′-biphenyl]-4-ol], the “[3H]verapamil efflux (P-gp function)” value (P-gp [2]) is listed as “increase”, the safety of administration [3] is listed as “safely administered” and the “SUV–TAC of the whole brain, differences among the groups” value (P-glycoprotein (P-gp) [4]) is listed as “did not find any significant differences”. For the same molecule, the “decrease of whole-brain K1 compared to the low-dose group” value (P-glycoprotein (P-gp) [4]) was 29%, the “SUV40–60 min of the whole brain” value (P-glycoprotein (P-gp) [4]; 4.5 mg/kg) was 0.45 ± 0.02 and the “decrease of VT and K1 values compared to the control group” value (P-glycoprotein (P-gp) [4]; 4.5 mg/kg) was “not statistically significant”. The “decrease of whole-brain K1 compared to controls” value (P-glycoprotein (P-gp) [4]; 4.5 mg/kg) was 7%, the “decrease of whole-brain VT compared to controls” value (P-glycoprotein (P-gp) [4]; 4.5 mg/kg) was 6% and the “K1 and VT values compared to the control group” value (P-glycoprotein (P-gp) [4]; 6 mg/kg) was “significant reduction”. For the same molecule, the “decrease of whole-brain K1 compared to controls” value (P-glycoprotein (P-gp) [4]; 6 mg/kg) was 34%, the “Ke vs control group” value [5] was “no significant differences” and the “PXR expression levels, treated vs control” value [6] was “did not detect any increase”. The PXR expression levels ([6]; high-dose group, MC111 6 mg/kg) was “tendency to lower levels”, the “P-gp expression, treated vs control” value (P-glycoprotein (P-gp) [7]) was “did not detect changes; also recorded: no significant differences” and the P-gp expression (P-gp [8]) was “increases”. For the same molecule, the “BCRP function and expression” value [9] was “activates”.
For NC(=O)N1c2ccccc2C=Cc2ccccc21 [carbamazepine], the “P-gp expression levels and P-gp function” value (P-gp [10]) is given as “increased”.
For COc1cc2c(c(OC)c1OC)-c1ccc(OC)c(=O)cc1[C@@H](NC(C)=O)CC2 [colchicine], the P-gp expression (P-gp [11]) is listed as “increased” and the P-gp function (P-gp [11]) is listed as “without increasing”.
For CC(C)=CCC[C@]1(C)[C@@H](CC=C(C)C)C[C@@]2(CC=C(C)C)C(=O)[C@]1(C(=O)C(C)C)C(=O)C(CC=C(C)C)=C2O [hyperforin], the “P-gp expression and function” value (P-gp [12]) is listed as “increase”.
In the case of CCC1(c2ccccc2)C(=O)NC(=O)NC1=O [phenobarbital], the “P-gp expression levels and P-gp function” value (P-gp [10]) is listed as “increased”.
For O=C1NC(=O)C(c2ccccc2)(c2ccccc2)N1 [phenytoin], the “P-gp expression levels and P-gp function” value (P-gp [10]) is given as “increased”.
In the case of CC(=O)[C@H]1[C@H](C#N)C[C@H]2[C@@H]3CC=C4C[C@@H](O)CC[C@]4(C)[C@H]3CC[C@@]21C [pregnenolone-16α-carbonitrile], the P-gp function (P-gp [13]) is listed as “restored”.
In the case of CO[C@H]1/C=C/O[C@@]2(C)Oc3c(C)c(O)c4c(O)c(c(/C=N/N5CCN(C)CC5)c(O)c4c3C2=O)NC(=O)/C(C)=C\C=C\[C@H](C)[C@H](O)[C@@H](C)[C@@H](O)[C@@H](C)[C@H](OC(C)=O)[C@@H]1C [rifampin], the “P-gp expression and function” value (P-gp [12]) is given as “increase”.
In the case of CCCC(CCC)C(=O)O [valproic acid], the “P-gp expression levels and P-gp function” value (P-gp [10]) is listed as “increased”.
